One assay relates to A549. The experiment in a line: Inhibition of A549 cancer cell proliferation. The assay is classed as functional, cell-based. The settings on record: Homo sapiens. The essentials:
(§1)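 Cytotoxicity measured by sulforhodamine B (SRB) assay following NCI protocols. Human tumour cell lines: A 549 (non-small cell lung, from NCI), Col 1 (human colon carcinoma, from University of Illinois at Chicago surgical oncology), HL-60 (myeloid leukaemia, from ATCC) and HepG2 (hepatocarcinoma, from ATCC).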

Assay [1] has as its target Cyclin-dependent kinase 2 (Homo sapiens, UniProt P24941). The experiment in a line: Inhibition of Cyclin-dependent kinase 2 (CDK2/cyclin A).
The next assay has as its system COLO1. The experiment in a line: Inhibition of Col1 cancer cell proliferation. The assay is classed as functional, cell-based, Homo sapiens. The essentials: as §1
The target in assay [2] is Cyclin-dependent kinase 4 (Homo sapiens, UniProt P11802). The experiment in a line: Inhibition of Cyclin-dependent kinase 4 (CDK4/cyclin Dl).
Sequence of Cyclin-dependent kinase 4 (P11802 whole entry): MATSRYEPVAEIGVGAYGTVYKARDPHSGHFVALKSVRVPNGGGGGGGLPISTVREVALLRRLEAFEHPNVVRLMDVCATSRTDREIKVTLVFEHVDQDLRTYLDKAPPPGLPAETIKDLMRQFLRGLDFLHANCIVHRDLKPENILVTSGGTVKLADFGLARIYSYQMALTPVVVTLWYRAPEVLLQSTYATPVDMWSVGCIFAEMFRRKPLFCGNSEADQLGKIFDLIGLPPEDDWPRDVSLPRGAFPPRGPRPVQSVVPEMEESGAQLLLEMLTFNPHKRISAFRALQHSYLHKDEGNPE
The next assay concerns HL-60. The experiment in a line: Inhibition of HL60 cancer cell proliferation. It counts as functional, cell-based, Homo sapiens. The essentials: as §1
For another assay, the system named is HepG2. Put plainly: Inhibition of HepG2 cancer cell proliferation. The assay is classed as functional, cell-based. The settings on record: Homo sapiens. The essentials:
as §1

Setting [3] is: Homo sapiens, COLO1, read-out: IC50.
Where [4] appears, read: Homo sapiens, HL-60, read-out: IC50.

This is an account of results in ChEMBL document CHEMBL1133408, “5-Arylamino-2-methyl-4,7-dioxobenzothiazoles as inhibitors of cyclin-dependent kinase 4 and cytotoxic agents” (Bioorg Med Chem Lett, 2000).

As a reminder, the IC50 is the concentration that inhibits the measured activity by half.

In brackets after ≈: the same amount, converted by molar mass.

On to `Cc1nc2c(s1)C(=O)C=C(Nc1ccc(O)cc1)C2=O`, for which the IC50 in the assay on A549 is 0.7 µg/mL (≈ 2.44 µM); in assay [1], > 200 µM; in the assay with COLO1 (setting [3]) it was 1.85 µg/mL (≈ 6.46 µM); in assay [2], 6.7 µM; in the assay with HL-60 (setting [4]), 0.26 µg/mL (≈ 0.908 µM); in the assay with HepG2, 1.36 µg/mL (≈ 4.75 µM).

Consider `Cc1nc2c(s1)C(=O)C=C(Nc1ccc(Br)cc1)C2=O`, for which the IC50 in the assay with A549 was 3.6 µg/mL (≈ 10.3 µM); in assay [1], > 200 µM; with COLO1 (setting [3]) it was 6.57 µg/mL (≈ 18.8 µM); in assay [2] it was 6.7 µM; in the assay on HL-60 (setting [4]) it was 0.28 µg/mL (≈ 0.802 µM); in the assay on HepG2, 2.78 µg/mL (≈ 7.96 µM).

Regarding `Cc1nc2c(s1)C(=O)C=C(Nc1ccc(I)cc1)C2=O`, the IC50 was 2.08 µg/mL (≈ 5.25 µM) with A549; > 200 µM in assay [1]; 2.08 µg/mL (≈ 5.25 µM) with COLO1 (setting [3]); 3 µM in assay [2]; 0.24 µg/mL (≈ 0.606 µM) in the assay on HL-60 (setting [4]); 1.95 µg/mL (≈ 4.92 µM) with HepG2.

As for `COc1ccc(NC2=CC(=O)c3sc(C)nc3C2=O)cc1`, the IC50 with A549 is 1.65 µg/mL (≈ 5.49 µM); in assay [1], > 200 µM; with COLO1 (setting [3]) it was 2.01 µg/mL (≈ 6.69 µM); in assay [2] it was 5.6 µM; with HL-60 (setting [4]) it was 0.27 µg/mL (≈ 0.899 µM); in the assay with HepG2, 1.39 µg/mL (≈ 4.63 µM).

Turning to `Cc1ccc(NC2=CC(=O)c3sc(C)nc3C2=O)cc1`, the IC50 with A549 was 0.61 µg/mL (≈ 2.15 µM); in assay [1], > 200 µM; with COLO1 (setting [3]), 1.08 µg/mL (≈ 3.8 µM); in assay [2], 6 µM; in the assay with HL-60 (setting [4]) it was 0.3 µg/mL (≈ 1.06 µM).

As to `Cc1nc2c(s1)C(=O)C=C(Nc1ccccc1)C2=O`, the concentration for half-maximal inhibition (IC50) is 0.64 µg/mL (≈ 2.37 µM) in the assay on A549; > 200 µM in assay [1]; 1.93 µg/mL (≈ 7.14 µM) in the assay with COLO1 (setting [3]); 6 µM in assay [2]; 0.28 µg/mL (≈ 1.04 µM) with HL-60 (setting [4]); 1.3 µg/mL (≈ 4.81 µM) in the assay with HepG2.

For the molecule `Cc1nc2c(s1)C(=O)C=C(Nc1ccc(Cl)cc1)C2=O`, the IC50 is 3.6 µg/mL (≈ 11.8 µM) with A549; > 200 µM in assay [1]; 20 µg/mL (≈ 65.6 µM) in the assay with COLO1 (setting [3]); 7 µM in assay [2]; 0.33 µg/mL (≈ 1.08 µM) in the assay on HL-60 (setting [4]); 3.23 µg/mL (≈ 10.6 µM) in the assay on HepG2.

Consider `Cc1nc2c(s1)C(=O)C=C(Nc1ccc(F)cc1)C2=O`, for which the IC50 in the assay on A549 is 1.69 µg/mL (≈ 5.86 µM); in assay [1], > 200 µM; in the assay on COLO1 (setting [3]) it was 1.94 µg/mL (≈ 6.73 µM); in assay [2] it was 6.3 µM; in the assay on HL-60 (setting [4]), 0.23 µg/mL (≈ 0.798 µM); in the assay on HepG2, 1.51 µg/mL (≈ 5.24 µM).

On to `CCOc1ccc(NC2=CC(=O)c3sc(C)nc3C2=O)cc1`, for which the IC50 in the assay with A549 is 1.76 µg/mL (≈ 5.6 µM); in assay [1], > 200 µM; in the assay with COLO1 (setting [3]), 2.09 µg/mL (≈ 6.65 µM); in assay [2] it was 20 µM; in the assay on HL-60 (setting [4]), 0.29 µg/mL (≈ 0.922 µM); in the assay with HepG2, 1.53 µg/mL (≈ 4.87 µM).

Turning to `Cn1cnc2c(NCc3ccccc3)nc(NCCO)nc21` [OLOMOUCINE], the IC50 was 57 µg/mL (≈ 191 µM) with A549, 87 µg/mL (≈ 292 µM) in the assay on COLO1 (setting [3]) and 50 µg/mL (≈ 168 µM) in the assay on HL-60 (setting [4]).

CISPLATIN: the IC50 in the assay with COLO1 (colo1) is 1.38 µg/mL; with HL-60 (hl-60), 0.7 µg/mL.
